Laboratory results taken from ChEMBL document CHEMBL1142225, “Inhibiting HIV-1 integrase by shifting its oligomerization equilibrium” (Proc Natl Acad Sci U S A, 2007).
pKd: −log10 of the molar value. The source made the active and inactive calls. The rule behind the calls is not given here.

Columns and labels:
[1] = system: HeLa; assay: Toxicity against human HeLa cells by MTT method; type: cell-based
[2] = target: Human immunodeficiency virus type 1 integrase (Human immunodeficiency virus 1) (UniProt Q7ZJM1); assay: Inhibition of HIV1 integrase binding to LTR DNA by fluorescence anisotrophy
Procedure, shortened: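 Competition anisotropy at 10°C in 20 mM Tris pH 7.4/185 mM NaCl. LEDGF/p75 peptide (500 nM) was preincubated 0.5 h with His-tagged IN (4 μM), then titrated into fluorescein-labeled 36-mer HIV-1 LTR DNA (10 nM). Excitation 480 nm, emission 530 nm.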

[3] = target: Human immunodeficiency virus type 1 integrase (Human immunodeficiency virus 1) (UniProt Q7ZJM1); assay: Inhibition of HIV1 integrase 3'-end processing activity
[4] = target: Human immunodeficiency virus type 1 integrase (Human immunodeficiency virus 1, UniProt Q7ZJM1); assay: Binding affinity to HIV1 integrase tetrameric form by fluorescence anisotrophy
Procedure, shortened: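 Fluorescence anisotropy at 10°C in 20 mM Tris pH 7.4/185 mM NaCl (ionic strength 190 mM). His-tagged IN was titrated into fluorescein-labeled LEDGF/p75 peptide (0.05–0.1 μM) in 20 aliquots at 1-min intervals. Excitation was 480 nm and emission 530 nm. Kd was obtained from a Hill-equation fit.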

[5] = system: Human immunodeficiency virus 1; assay: Inhibition of HIV1 genome integration assessed as integrated viral DNA level at 2.5 uM by RT-PCR method; type: functional
Procedure, shortened: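 Integrated proviral DNA in infected cells was measured by nested real-time PCR. The second round used SYBR green with 300 nM primers and 50 cycles (95°C 15 s, 60°C 60 s). Quantification used a standard curve from full-length HIV-1 HXB2 plasmid (5 ng–0.25 fg). Samples were run in quadruplicate. Results are expressed as percentage of integrated viral DNA.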

[6] = system: Human immunodeficiency virus 1; assay: Effect on HIV1 replication in sup T1 cells assessed as total reverse transcribed viral DNA level at 12.5 uM by PCR; type: functional, organism-based
Procedure, shortened: (§1)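 Sup T1 cells (RPMI 1640, 10% FCS) were pretreated 2 h with compound, then infected with HIV-1 Δenv/VSV-G (HXB2 backbone) at MOI 2 for 6 h. Total viral DNA was detected by Gag-specific PCR on 10 ng DNA with 3.5 mM MgCl2 and 29 cycles.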

[7] = system: Human immunodeficiency virus 1; assay: Inhibition of HIV1 Tat-mediated HIV1 reporter gene expression in human TZM-bl HeLa MAGI cells; type: functional, organism-based
Procedure, shortened: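 TZM-bl (HeLa MAGI) cells carrying a Tat/TAR-driven β-galactosidase reporter were grown in DMEM with 10% FCS, seeded at 10 × 10^3 cells per well, and infected with HIV-1 at equal MOI. Read-out was reporter expression by MAGI assay.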

[8] = system: Human immunodeficiency virus 1; assay: Inhibition of HIV1 replication in human H9 cells assessed as reduction of p24 protein level after 10 days; type: functional, organism-based
Procedure, shortened: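 H9 T-lymphoid cells were preincubated 2 h with compound, then infected with wild-type HIV-1 HXB2 at MOI 0.1 (1 h adsorption at 37°C, then washed). Cells were cultured 10 days, and p24 released into the medium was measured by capture assay.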

[9] = system: Human immunodeficiency virus 1; assay: Inhibition of HIV1 in sup T1 cells assessed as total reverse transcribed viral DNA at 2 uM by PCR; type: functional, organism-based; procedure, shortened: as §1
[10] = target: Human immunodeficiency virus type 1 integrase (Human immunodeficiency virus 1) (UniProt Q7ZJM1); assay: Inhibition of HIV1 integrase strand transfer activity in presence of LTR DNA template
[11] = target: Human immunodeficiency virus type 1 integrase (Human immunodeficiency virus 1) (UniProt Q7ZJM1); assay: Inhibition of HIV1 integrase 3'-end processing activity at 21 uM

Chain of Human immunodeficiency virus type 1 integrase (Human immunodeficiency virus 1) (Q7ZJM1 as listed by the source): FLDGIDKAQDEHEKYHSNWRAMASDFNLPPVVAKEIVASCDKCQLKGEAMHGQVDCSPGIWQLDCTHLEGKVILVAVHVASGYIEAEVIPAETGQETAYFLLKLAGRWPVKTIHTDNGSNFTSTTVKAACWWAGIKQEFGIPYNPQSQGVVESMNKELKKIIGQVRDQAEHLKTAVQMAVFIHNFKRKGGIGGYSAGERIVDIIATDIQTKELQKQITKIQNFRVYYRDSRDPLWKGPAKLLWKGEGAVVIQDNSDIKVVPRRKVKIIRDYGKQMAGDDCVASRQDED
Chain of Human immunodeficiency virus type 1 integrase (Q7ZJM1 whole entry): as the sequence (Q7ZJM1 as listed by the source) above

Question: H-WNSLKIDNLDV-OH was tested. Which Activity [1] did it give?
Answer: Non-toxic

Question: What about the fold inhibition [2] of the same molecule?
Answer: 3 fold

Question: And the Activity [3]?
Answer: Active

Question: And the pKd [4]?
Answer: 5.43

Question: And the inhibition at 2.5 µM [5]?
Answer: > 90%

Question: And the Activity [6]?
Answer: inactive

Question: And the Activity [7]?
Answer: Dose-dependent effect

Question: What about the Activity [8] of the same molecule?
Answer: Active

Question: Which Activity [9] does the source give for `Cc1cn([C@H]2C[C@H](N=[N+]=[N-])[C@@H](CO)O2)c(=O)[nH]c1=O` here?
Answer: Active

Question: For H-WKKIRRFVSQVIM-OH, which Activity [1] is on record?
Answer: Non-toxic

Question: What about the Activity [2] of the same molecule?
Answer: 6

Question: And the Activity [3]?
Answer: Active

Question: And the pKd [4]?
Answer: 4.92

Question: And the inhibition at 2.5 µM [5]?
Answer: > 90%

Question: And the Activity [6]?
Answer: inactive

Question: What about the Activity [10] of the same molecule?
Answer: Active

Question: What about the Activity [7] of the same molecule?
Answer: Dose-dependent effect

Question: And the Activity [11]?
Answer: Active

Question: What about the Activity [8] of the same molecule?
Answer: Active

Question: With H-WIHAEIKNSLKIDNLDVNRCIEALD-OH as the molecule, how does the fold inhibition [2] read?
Answer: 3 fold

Question: And the pKd [4]?
Answer: 5.36
